Rows were chosen to be rich in hits. Some 2.2% of all compounds tested hit in one or more screens of this group.
MCL1-BIM inh – inhibitors of human MCL1 binding to BIM-BH3 peptide. inhibition, % at 10.9 µM. AID 2057. GST-MCL1 / FITC-Bim-BH3 fluorescence polarization. 0.68% of 320,000 active;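 active = inhibition above the mean inhibition of all tested compounds plus 3 SD, set per campaign, cut at about 40% in these data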;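 also: 0% = DMSO wells and 100% = unlabeled Bim-BH3 peptide control; higher means more loss of mP so more displacement of Bim peptide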
Target sequence (Q07820 whole entry, looked up): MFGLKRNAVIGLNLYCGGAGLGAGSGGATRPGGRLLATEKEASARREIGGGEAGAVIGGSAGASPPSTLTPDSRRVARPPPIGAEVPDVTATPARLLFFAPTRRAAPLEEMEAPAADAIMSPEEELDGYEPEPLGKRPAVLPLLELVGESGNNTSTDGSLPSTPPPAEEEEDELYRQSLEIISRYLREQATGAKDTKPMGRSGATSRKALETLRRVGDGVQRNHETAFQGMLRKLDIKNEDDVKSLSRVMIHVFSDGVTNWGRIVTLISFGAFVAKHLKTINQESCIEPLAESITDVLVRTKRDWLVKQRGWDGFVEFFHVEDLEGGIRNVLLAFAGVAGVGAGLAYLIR
EBV gp42 block – EBV gp42 inhibition. Fluorescence polarization binding assay, mP read-out. inhibition, % (tested at 21.74 µM). AID 1085. Q1HVG2. 0.42% of 220,000 active; in the data active = inhibition above about 50%
Target sequence (Q1HVG2 whole entry, looked up): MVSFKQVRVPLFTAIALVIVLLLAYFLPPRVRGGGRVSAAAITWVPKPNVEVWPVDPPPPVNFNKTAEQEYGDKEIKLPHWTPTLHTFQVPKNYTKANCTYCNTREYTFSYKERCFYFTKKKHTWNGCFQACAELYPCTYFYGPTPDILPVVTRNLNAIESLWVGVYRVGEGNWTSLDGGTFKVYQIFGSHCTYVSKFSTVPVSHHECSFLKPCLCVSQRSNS
RBBP9 inh – blocks human serine hydrolase RBBP9. O75884. recombinant RBBP9, FP-Rh probe fluorescence polarization. inhibition, % at 7.94 µM. 0.2% of 220,000 active. AID 1515;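 active = inhibition above the campaign mean of all tested compounds plus 3 SD, cut at about 14% in these data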;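 also: plate controls were DMSO wells with RBBP9 for no effect and wells lacking RBBP9 protein for full effect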
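System: RBBP9 protein | Quantity: 2.5 µM RBBP9 dispensing solution, before mixing | Reagent: FP-Rh probe, 375 nM dispensing solution | Timing: Enzyme-compound preincubation 30 min, then probe labeling 45 min, 25 °C | Measured by: Fluorescence polarization | Read-out: % inhibition | Replication: One well per compound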
Mcl1 Bid PPI – disrupts binding of human Mcl-1 to Bid peptide; TR-FRET Mcl-1/Bid-Dy647 peptide binding, 1536-well; inhibition, % at 21.7 µM; 0.97% of 220,000 active; AID 1021;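 active = compounds that cut the binding signal by more than half at the single screening dose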;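 also: His-tagged Mcl-1 with europium anti-His antibody binding Bid BH3 peptide; 0% = Mcl-1 plus peptide wells and 100% = peptide-only wells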
Mcl-1 Bim block – human Bim-Mcl-1 interaction inhibition; Q07820; Bead-based flow cytometry, Bim peptide-Mcl-1 binding; inhibition, % at 10 µM; 0.1% of 190,000 active; AID 1009; in the data active = inhibition above about 40%;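 also: 0% = no compound tracer wells and 100% = peptide blocker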
Mcl1 Noxa PPI – Mcl-1/Noxa interaction inhibition; 1.5% of 220,000 active; TR-FRET Mcl-1/Noxa peptide binding, 2 h; Q07820; inhibition, % at 21.7 µM;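 active = compounds that cut the protein-peptide binding signal by more than 50% relative to plate controls in a single-dose test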;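 also: His-tagged Mcl-1 with rhodamine Noxa BH3 peptide and terbium anti-His antibody; 0% = Mcl-1 plus Noxa peptide wells and 100% = peptide-only wells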
An asterisk follows results filed as active; nt = no result given.

SMILES | MCL1-BIM inh | EBV gp42 block | RBBP9 inh | Mcl1 Bid PPI | Mcl-1 Bim block | Mcl1 Noxa PPI
CCOC(=O)c1sc2nc3c(SCCC#N)cc(C(=O)c4cc(F)ccc4O)cn3c(=O)c2c1C | -15 | -61 | -2 | 6 | -4 | 27
CCc1nnc(NC(=O)c2ccc(Cl)nc2)s1 | 9 | -4 | -3 | -14 | -5 | 20
CN(C)c1ccc(C(CNS(=O)(=O)c2ccc(F)cc2)c2c[nH]c3ccccc23)cc1 (configuration not stated) | 1 | -12 | -1 | -48 | -2 | 31
COc1ccc(NC(=O)CN(C)C(=O)c2cn(-c3ccccc3)nc2-c2cccnc2)cc1 | -2 | nt | nt | nt | nt | nt
O=C(Cc1cccs1)Nc1ccc(-c2nnn(CC(=O)N3CCOCC3)n2)cc1 | 37 | 32 | -3 | -36 | -2 | 56*
CC(C(=O)Nc1ccc(Cl)cc1Cl)N1C(=O)NC2(CCCCCCC2)C1=O (configuration not stated) | -4 | nt | nt | nt | nt | nt
O=C(O)c1cccc(NC(=S)N/N=C/c2ccccc2OCc2cccc(Br)c2)c1 | nt | 8 | -11 | -38 | -3 | 56*
Cc1cc(O)c(Sc2ncn[nH]2)cc1NS(=O)(=O)c1ccc(Cl)cc1 | 21 | nt | nt | nt | nt | nt
CCOC(=O)NC1(C(F)(F)F)C(=O)N(Cc2ccccc2)C2=C1C(=O)CC(C)(C)C2 (configuration not stated) | 6 | 3 | -4 | 9 | -1 | -15
CCN(CC)c1ccc(NC(=O)c2ccccc2OCC(=O)OC)cc1 | 5 | 4 | -9 | -18 | -3 | 81*
Cc1cc(C2C(C#N)=C(N)OC3=C2C(=O)CCC3)c(C)s1 (configuration not stated) | 5 | -1 | -10 | -1 | -2 | 8
Cc1nc2c(-c3ccc(Cl)cc3)cnn2c2c1CCC2 | -11 | 8 | -4 | 85* | 0 | 14
Cc1cccc(N=C2NC(=O)/C(=C/C=C/c3ccco3)S2)c1C | 21 | 25 | 3 | 92* | 7 | 114*
O=C(CCN1C(=O)S/C(=C\c2cccs2)C1=O)Nc1nccs1 | -3 | -25 | -5 | -43 | 0 | 28
CCN(CC(=O)NCCCN1CCOCC1)S(=O)(=O)c1ccc(Cl)cc1 | 2 | nt | nt | nt | nt | nt
NCCCC[C@@H]1NC(=O)[C@H](CCC(=O)O)NC(=O)c2cc([N+](=O)[O-])cc(I)c2SC[C@@H](C(=O)NCC(N)=O)NC1=O | -19 | -12 | -11 | -1 | 0 | -22
N#Cc1c(N)n(-c2cccc(O)c2)c2nc3ccccc3nc12 | 10 | -8 | -11 | -2 | nt | 17
CCCCn1c(N)c(N(CCC(C)C)C(=O)C2CCCN(C(=O)c3ccc(Cl)cc3)C2)c(=O)[nH]c1=O (configuration not stated) | -13 | nt | nt | nt | nt | nt
CCN(c1cccc(C)c1)S(=O)(=O)c1cc(CN2C(=O)c3cccnc3C2=O)ccc1OC | 4 | nt | nt | nt | nt | nt
CC1C(=O)CCN(C(C)C)C1C (configuration not stated) | -3 | -10 | -11 | 90* | 2 | 2
COc1ccc(-c2nnn(CC(=O)N(CCO)C(C(=O)NC3CCCC3)c3ccncc3)n2)cc1 (configuration not stated) | 3 | -23 | -12 | -21 | -2 | -10
CC1CCC(NC(=O)CCCn2sc3ccccc3c2=O)CC1 (configuration not stated) | 0 | nt | nt | nt | nt | nt
CN1CCN(c2ccc(NC(=O)COc3ccccc3Cl)cc2)CC1 | -9 | -12 | -5 | 63* | 0 | 9
Cc1nnsc1C(=O)Nc1ccc(S(=O)(=O)N2CCCCC2)cc1 | -2 | nt | nt | nt | nt | nt
Cc1sc(-n2c(C)cc(/C=C3\SC(=S)NC3=O)c2C)c(C#N)c1C | -56 | 0 | -2 | -56 | 0 | 75*
SMILES | MCL1-BIM inh | EBV gp42 block | RBBP9 inh | Mcl1 Bid PPI | Mcl-1 Bim block | Mcl1 Noxa PPI
Cc1ccc(S(=O)(=O)NN2C(=O)/C(=C/c3ccccn3)SC2=S)cc1 | 13 | 4 | -3 | -48 | 0 | 5
Nc1cccc2c1C(=O)N(CC(=O)NC13CC4CC(CC(C4)C1)C3)C2=O | 32 | 64* | -7 | -23 | -2 | 22
O=C1N=C(c2ccccc2)S/C1=C\c1cccs1 | 13 | -98 | 2 | -28 | -8 | 72*
Cc1ccc2c(c1)c1ccc3c(c1n2C)C(=O)C=CC3=O | nt | -14 | 5 | 23 | nt | 108*
COc1ccccc1CC1(C)NC(=O)N(CC(=O)N2CCc3ccccc3C2)C1=O (configuration not stated) | -8 | -12 | 5 | 57* | 1 | 15
Cc1ccc(C(=O)NNC2=Nc3cccc4cccc2c34)cc1 | 0 | -25 | -7 | 20 | -5 | 67*
Cn1c(=O)c2c(ncn2CC(=O)OCC(=O)Nc2ccc(F)cc2F)n(C)c1=O | 3 | nt | nt | nt | nt | nt
COCCn1c(N)c(C(=O)NCC2CCCO2)c2nc3ccccc3nc21 (configuration not stated) | 9 | -3 | -4 | -51 | 0 | 11
C1=CC2c3ccccc3NC(c3ccncc3)C2C1 (configuration not stated) | 37 | -6 | -3 | -26 | 4 | 78*
O=C(N/N=C/c1cccnc1)c1ccc(CN2c3cccc4cccc(c34)S2(=O)=O)cc1 | 3 | 14 | -22 | -13 | 0 | 66*
O=C(CSc1nnc(SCc2cccc3ccccc23)s1)N=Nc1c(O)[nH]c2ccccc12 | -10 | 13 | -7 | 79* | -12 | 60*
O=C(COC(=O)COc1cccc(C(F)(F)F)c1)NC(=O)NC1CCCCC1 | -7 | nt | nt | nt | nt | nt
CCN(CC)S(=O)(=O)c1cc(C(=O)OCC(=O)Nc2ccc(-c3nc4ccc(C)cc4s3)cc2)ccc1F | 8 | -9 | -5 | 6 | -5 | 12
O=C(COC(=O)C1CC2C=CC1C2)NCc1ccco1 (configuration not stated) | 33 | 44 | -9 | -15 | 0 | 66*
Cc1c(N=Cc2ccco2)c(=O)n(-c2ccccc2)n1C | 7 | -17 | -2 | -35 | 0 | 2
CC(=O)Sc1nc(-c2ccccc2)[nH]c1S(=O)(=O)c1ccc(C)cc1 | -12 | -24 | 9 | -53 | -2 | 70*
COCCN(CCOC)C(=O)c1c[nH]c2ccc(S(=O)(=O)N(C)c3ccc(F)cc3)cc2c1=O | 3 | -21 | -8 | 62* | -3 | 41
COC(=O)c1cc2sc(Cl)cc2n1CC(=O)Nc1cccc(SC)c1 | -4 | -10 | -11 | 96* | 0 | -7
S=c1[nH]nc(-c2ccccc2)n1/N=C/c1ccc(-c2ccccc2Cl)o1 | -11 | 7 | -6 | 34 | -3 | 64*

Assay outcomes (PubChem)
